Hits are enriched below; roughly 2.6% of the tested compounds scored in any of these assays.
SENP8 block-1: inhibitors of human SENP8 protease; 360,000 compounds, 0.64% hits; AID 602440; Q96LD8; inhibition, % at 20 µM; recombinant SENP8, Nedd8 substrate fluorescence; in the data active = inhibition mostly above about 40%, no sharp cut-off; inactive = mostly below about 27%
SENP6 block: inhibitors of human SENP6 protease. Q9GZR1. Recombinant SENP6 catalytic domain, aminoluciferin luminescence. inhibition, % at 10 µM. 330,000 compounds, 1.8% hits;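 active = inhibition above about 50% at the single tested dose, limit read from the data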;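 also: plate controls were DMSO wells with enzyme for no effect and DMSO wells lacking enzyme for full effect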
SENP1 inh: SENP1 (human) catalytic domain inhibition; Q9P0U3; inhibition, % at 10 µM; 360,000 compounds, 0.21% hits; recombinant SENP1 catalytic domain, CyPet-SUMO1-YPet FRET cleavage;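 active = inhibition at least 30% at 10 µM, raw YFP signal under a set limit, fluorescence ratio 0.5 to 1.5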;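 also: 0% = enzyme with DMSO and 100% = no enzyme wells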
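Test system: human SENP1 catalytic domain; medium: Tris pH 8 buffer plus EDTA, NaCl, BME, BSA, NP40, catalase; incubation: 50 min reaction at room temperature; technique: FRET, CFP and YFP emission; controls: no-enzyme low control and enzyme-plus-DMSO high control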
SENP7 block: SENP7 protease inhibition | recombinant SENP7, Z-RLRGG-aminoluciferin luminescence, 40 min | inhibition, % at 5 µM | 330,000 compounds, 1.5% hits | AID 434973;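 active = inhibition above about 50% at the single test dose, limit read from the data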;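 also: plate controls were DMSO with enzyme for no effect and no enzyme buffer wells for full effect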
Target sequence (Q9BQF6 706-1050 limits assumed): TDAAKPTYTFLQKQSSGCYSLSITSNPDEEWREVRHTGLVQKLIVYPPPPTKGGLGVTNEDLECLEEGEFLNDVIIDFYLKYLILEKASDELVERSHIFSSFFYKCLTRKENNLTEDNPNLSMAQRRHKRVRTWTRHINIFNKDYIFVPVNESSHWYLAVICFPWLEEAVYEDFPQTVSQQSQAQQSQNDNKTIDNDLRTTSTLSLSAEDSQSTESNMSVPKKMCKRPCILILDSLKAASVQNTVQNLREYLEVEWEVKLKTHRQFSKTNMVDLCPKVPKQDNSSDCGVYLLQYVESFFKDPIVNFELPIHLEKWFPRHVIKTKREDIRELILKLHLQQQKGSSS
SENP8 block-2: inhibitors of human SENP8 protease | purified SENP8, Z-RLRGG-aminoluciferin cleavage, luminescence | inhibition, % at 10 µM | 330,000 compounds, 1.2% hits | AID 2540; in the data active = inhibition above about 50%
Platelet DG rel: modulates dense granule release in human platelets. inhibition, %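 (compounds screened at 7.5 µM in platelet-rich plasma)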. human platelet-rich plasma, SFLLRN dense granule ATP release, luminescence. 300,000 compounds, 0.22% hits;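 active = mean replicate score, as percent of positive control, at or above 50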
SENP8 conf: human SENP8 inhibition, confirmed; shares compounds with SENP7 block; Recombinant SENP8, Z-RLRGG-aminoluciferin luminescence, 60 min; inhibition, % at 12.5 µM; 6,200 compounds, 40% hits; AID 488912;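 active = mean inhibition across replicates above about 50%, limit read from the data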
SENP6 conf: human SENP6 inhibition, confirmed. shares compounds with SENP7 block. recombinant SENP6, Z-RLRGG-aminoluciferin luminescence. inhibition, % at 12.5 µM. 6,200 compounds, 58% hits. AID 488915
SENP7 confirm: confirmation of human SENP7 protease inhibitors; inhibition, % at 12.5 µM; 6,200 compounds, 69% hits; shares compounds with SENP7 block; recombinant SENP7, Z-RLRGG-aminoluciferin luminescence, 40 min; AID 488917
Casp3 select: selectivity test for SENP inhibitors: human caspase-3 inhibition | shares compounds with SENP7 block | purified caspase-3, Z-DEVD-aminoluciferin luminescence, 60 min | inhibition, % at 12.5 µM | 6,200 compounds, 60% hits;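 active = mean inhibition above about 50%, limit read from the data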;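 also: plate controls were enzyme with DMSO for no effect and wells without caspase-3 for full effect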
Target sequence (P42574 28-227 limits assumed): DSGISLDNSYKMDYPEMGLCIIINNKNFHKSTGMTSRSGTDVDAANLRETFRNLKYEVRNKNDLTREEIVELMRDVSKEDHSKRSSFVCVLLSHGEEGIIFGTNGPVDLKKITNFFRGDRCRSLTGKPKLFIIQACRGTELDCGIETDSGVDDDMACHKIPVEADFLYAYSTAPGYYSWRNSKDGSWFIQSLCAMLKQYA
SENP luc ctr: interferes with luciferase luminescence in SENP counter-screen; shares compounds with SENP7 block; Pre-incubated SENP8/Z-RLRGG-aminoluciferin, luciferase luminescence interference; inhibition, % at 12.5 µM; 6,200 compounds, 39% hits;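 active = mean inhibition above about 50% when retested at one dose, limit read from the data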;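 also: plate controls were DMSO wells with completed reaction for no effect and substrate without enzyme for full effect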
* hit, by the source's call; nt = not tested or not shown.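 The calls were made as follows, unless noted: active = mean inhibition above about 50% in the one-dose retest (limit read from the data); inactive = the rest.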

SMILES	SENP8 block-1	SENP6 block	SENP1 inh	SENP7 block	SENP8 block-2	Platelet DG rel	SENP8 conf	SENP6 conf	SENP7 confirm	Casp3 select	SENP luc ctr
COc1ccc(CC(=O)N2CCN(C(=O)Cc3ccc(OC)cc3)CC2)cc1	-17	-4	1	0	-8	-2	nt	nt	nt	nt	nt
COc1ccc(/C=C/c2ccc3cccc(O)c3n2)cc1Br	-52	44	2	63*	20	5	-28	-17	-6	-2	-5
O=C(Nc1cccnc1)c1ccc(-c2ccccc2)cc1	18	33	1	82*	66*	10	51*	70*	96*	75*	37
Cc1cc(C(=O)O)ccc1NCc1cccnc1	6	-3	1	-10	-13	-1	nt	nt	nt	nt	nt
Cc1cccc(-n2ncc3c(N4CCCC4)ncnc32)c1	9	41	-1	25	29	6	nt	nt	nt	nt	nt
CCOC(=O)c1cc(CC)sc1NC(=O)CC1SC(N)=NC1=O (stereo not given)	12	-22	1	4	-5	4	nt	nt	nt	nt	nt
Cc1ccc(CNC(=O)CS(=O)Cc2nc(-c3ccccc3Cl)oc2C)cc1 (stereo not given)	4	16	1	6	2	0	nt	nt	nt	nt	nt
Cc1ccnc(Nc2nc(-c3ccc(F)cc3)cs2)c1	-2	63*	-4	39	20	8	17	44	76*	18	11
COc1cccc(N2CC(C(=O)Nc3nnc(SCC(=O)Nc4ccc(NC(C)=O)cc4)s3)CC2=O)c1 (stereo not given)	8	0	-1	-1	2	16	nt	nt	nt	nt	nt
CC1(C(=O)Nc2cccc3ccccc23)CC1(Br)Br (stereo not given)	-386	60*	-6	8	23	-5	12	21	5	5	-3
CN(CCCC(=O)O)c1ccc(N=Nc2ccc([N+](=O)[O-])cc2)cc1	29	90*	7	54*	81*	10	84*	84*	30	76*	46
Cc1ccc([N+](=O)[O-])cc1NC(=O)c1cccnc1	17	22	0	-5	10	-4	nt	nt	nt	nt	nt
COC(=O)c1ccc(-c2ccc(C(c3c(C)[nH][nH]c3=O)c3c(C)[nH][nH]c3=O)o2)cc1	-16	15	-6	7	4	-5	nt	nt	nt	nt	nt
COc1ccc(-c2cc3ccc(O)cc3oc2=O)cc1	-397	88*	-27	58*	83*	-3	73*	77*	93*	76*	62*
COc1ccc2c(c1)NC(=O)CC(c1ccccc1)=N2	9	-15	0	-11	-16	2	nt	nt	nt	nt	nt
O=C(c1cc(-c2cccc(O)c2)on1)N1CCCCCC1	12	37	0	16	20	-10	nt	nt	nt	nt	nt
CCc1cccc(NC(=S)Nc2cccc3ccccc23)c1	-392	78*	-12	27	43	42	12	8	1	-2	-3
CN1CCc2nc(SCC(=O)Nc3cccc(F)c3)c(C#N)c(-c3cccs3)c2C1	34	77*	12	60*	57*	10	1	0	-4	-2	-8
CCCC(=O)N(CCN1CCOCC1)c1nc2c(C)cccc2s1	5	7	1	18	-9	-2	nt	nt	nt	nt	nt
CC(C)c1ccc(C(=O)Nc2cccnc2)cc1	28	73*	3	71*	36	-2	62*	58*	88*	79*	32
O=C(Nc1ccc2c(c1)OCCO2)c1c(Cl)cccc1Cl	17	nt	2	nt	nt	nt	nt	nt	nt	nt	nt
S=C(Nc1ccc(Cl)cc1)Nc1cccc2cnccc12	-156	92*	-21	62*	85*	13	9	56*	28	7	6
COC(=O)c1sccc1NC(=O)Nc1ccccc1C	0	10	0	-1	2	nt	nt	nt	nt	nt	nt
COc1ccc(-c2nnc(-c3ccc(N(C)C)cc3)o2)cc1	-304	3	-8	4	-10	-5	nt	nt	nt	nt	nt
O=C(O)CCSCCC(=O)O	1	-7	-25	-5	-1	-8	nt	nt	nt	nt	nt
SMILES	SENP8 block-1	SENP6 block	SENP1 inh	SENP7 block	SENP8 block-2	Platelet DG rel	SENP8 conf	SENP6 conf	SENP7 confirm	Casp3 select	SENP luc ctr
Cc1ccc(-c2nc(-c3cccnc3)no2)cc1	26	81*	0	82*	66*	5	72*	81*	98*	86*	67*
C[n+]1ccc2[nH]c3ccccc3c2c1	-41	nt	1	nt	nt	nt	nt	nt	nt	nt	nt
COc1ccccc1N/C=C/c1onc(C)c1[N+](=O)[O-]	22	99*	-24	99*	96*	64*	84*	95*	96*	92*	11
Cc1c(CC(=O)O)c(=O)oc2cc3oc4c(c3cc12)CCCC4	-246	-5	-7	1	-4	0	nt	nt	nt	nt	nt
O=C(Nc1cc(Cl)cc(Cl)c1)c1cccc(OC(F)F)c1	24	54*	0	14	-1	10	42	33	69*	8	10
CCOc1ccc(-c2nc(CSc3nncs3)cs2)cc1OC	-113	-8	2	-1	-7	-5	nt	nt	nt	nt	nt
Brc1ccc(-c2nc(N/N=C/c3cccnc3)c3ccccc3n2)cc1	-105	90*	-11	90*	85*	72*	5	5	2	5	3
O=C(O)c1cc(N/N=C/c2ccc(OCc3ccccc3)cc2)ccc1Cl	-8	56*	-1	30	72*	-2	60*	54*	74*	15	69*
CCN1CCN(c2nc(N)c([N+](=O)[O-])c(Nc3cccc(C)c3)n2)CC1	19	-9	3	-7	-8	-49	nt	nt	nt	nt	nt
O=C(CSc1nnc(-c2cccnc2)o1)Nc1ccc(Br)cc1	15	-9	1	7	-3	-4	nt	nt	nt	nt	nt
O=C(Nc1ccccc1F)c1ccc2snnc2c1	2	51*	-1	46	21	15	28	28	65*	72*	7
